In ChEMBL document CHEMBL1145787, “Synthesis and structure-activity relationship of N-substituted 4-arylsulfonylpiperidine-4-hydroxamic acids as novel, orally active matrix metalloproteinase inhibitors for the treatment of osteoarthritis” (J Med Chem, 2003):

Tests used:
[1] = biological target: T1, Disintegrin and metalloproteinase domain-containing protein 17 (Homo sapiens, UniProt P78536); assay: Inhibition of Tumor necrosis factor alpha converting enzyme (TACE) at 10 uM
Procedure, shortened: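 Dose–response curves were not generated when inhibition was below 60% at 10 μM.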

[2] = In vivo inhibitory activity against Matrix metalloprotease enzyme by dialysis implant assay, value is relative to activity of CGS-27023 (35+/-3) at 25 mg/kg. po; format: functional
Collagenase 3 = Collagenase 3 (Homo sapiens, UniProt P45452)
[3] = biological target: Matrix metalloproteinase-9 (Homo sapiens, UniProt P14780); assay: In vitro inhibitory activity against matrix metalloprotease-9.
Matrix metalloproteinase-9, sequence (P14780 whole entry): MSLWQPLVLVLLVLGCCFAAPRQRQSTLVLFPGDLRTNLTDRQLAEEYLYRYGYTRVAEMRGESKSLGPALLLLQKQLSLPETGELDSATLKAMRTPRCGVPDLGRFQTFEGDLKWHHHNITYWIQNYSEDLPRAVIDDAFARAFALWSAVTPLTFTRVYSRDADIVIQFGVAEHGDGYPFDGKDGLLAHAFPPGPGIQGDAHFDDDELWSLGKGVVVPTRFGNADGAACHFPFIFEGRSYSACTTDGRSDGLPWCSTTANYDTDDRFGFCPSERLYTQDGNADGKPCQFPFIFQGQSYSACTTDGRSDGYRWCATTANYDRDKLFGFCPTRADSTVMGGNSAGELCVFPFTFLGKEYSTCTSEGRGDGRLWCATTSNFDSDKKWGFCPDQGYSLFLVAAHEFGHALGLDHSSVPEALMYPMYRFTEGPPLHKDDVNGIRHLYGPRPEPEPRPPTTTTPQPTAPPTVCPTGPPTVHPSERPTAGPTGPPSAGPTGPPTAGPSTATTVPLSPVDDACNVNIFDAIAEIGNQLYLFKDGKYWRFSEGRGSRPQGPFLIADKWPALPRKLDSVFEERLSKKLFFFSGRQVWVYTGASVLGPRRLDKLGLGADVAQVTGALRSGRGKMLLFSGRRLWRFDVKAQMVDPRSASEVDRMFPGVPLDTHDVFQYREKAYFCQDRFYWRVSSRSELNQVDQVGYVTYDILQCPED

[4] = In vivo inhibitory activity against Matrix metalloprotease enzyme by dialysis implant assay, value are relative to activity of CGS-27023 (41+/-4) at 25 mg/kg. po; format: functional
Interstitial collagenase = biological target: T2, Interstitial collagenase (Homo sapiens, UniProt P03956); assay: In vitro inhibitory activity against matrix metalloprotease-1
T2 sequence (P03956 whole entry): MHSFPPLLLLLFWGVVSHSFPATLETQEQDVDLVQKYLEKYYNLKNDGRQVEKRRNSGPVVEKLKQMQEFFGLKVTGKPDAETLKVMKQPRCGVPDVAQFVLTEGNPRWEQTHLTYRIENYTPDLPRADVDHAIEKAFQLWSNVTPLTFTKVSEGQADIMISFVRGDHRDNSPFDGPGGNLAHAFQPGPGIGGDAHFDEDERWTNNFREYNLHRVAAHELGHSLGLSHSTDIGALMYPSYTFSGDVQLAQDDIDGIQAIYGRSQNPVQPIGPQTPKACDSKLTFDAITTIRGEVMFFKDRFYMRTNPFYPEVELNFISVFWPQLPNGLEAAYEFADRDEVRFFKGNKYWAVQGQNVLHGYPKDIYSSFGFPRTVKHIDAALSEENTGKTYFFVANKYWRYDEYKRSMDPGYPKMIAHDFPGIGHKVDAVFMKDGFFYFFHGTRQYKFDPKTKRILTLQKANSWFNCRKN

[5] = biological target: T1, Disintegrin and metalloproteinase domain-containing protein 17; assay: In vitro inhibitory activity against tumor necrosis factor alpha converting enzyme (TACE).

T1 sequence (P78536 whole entry, the tested form may be a part): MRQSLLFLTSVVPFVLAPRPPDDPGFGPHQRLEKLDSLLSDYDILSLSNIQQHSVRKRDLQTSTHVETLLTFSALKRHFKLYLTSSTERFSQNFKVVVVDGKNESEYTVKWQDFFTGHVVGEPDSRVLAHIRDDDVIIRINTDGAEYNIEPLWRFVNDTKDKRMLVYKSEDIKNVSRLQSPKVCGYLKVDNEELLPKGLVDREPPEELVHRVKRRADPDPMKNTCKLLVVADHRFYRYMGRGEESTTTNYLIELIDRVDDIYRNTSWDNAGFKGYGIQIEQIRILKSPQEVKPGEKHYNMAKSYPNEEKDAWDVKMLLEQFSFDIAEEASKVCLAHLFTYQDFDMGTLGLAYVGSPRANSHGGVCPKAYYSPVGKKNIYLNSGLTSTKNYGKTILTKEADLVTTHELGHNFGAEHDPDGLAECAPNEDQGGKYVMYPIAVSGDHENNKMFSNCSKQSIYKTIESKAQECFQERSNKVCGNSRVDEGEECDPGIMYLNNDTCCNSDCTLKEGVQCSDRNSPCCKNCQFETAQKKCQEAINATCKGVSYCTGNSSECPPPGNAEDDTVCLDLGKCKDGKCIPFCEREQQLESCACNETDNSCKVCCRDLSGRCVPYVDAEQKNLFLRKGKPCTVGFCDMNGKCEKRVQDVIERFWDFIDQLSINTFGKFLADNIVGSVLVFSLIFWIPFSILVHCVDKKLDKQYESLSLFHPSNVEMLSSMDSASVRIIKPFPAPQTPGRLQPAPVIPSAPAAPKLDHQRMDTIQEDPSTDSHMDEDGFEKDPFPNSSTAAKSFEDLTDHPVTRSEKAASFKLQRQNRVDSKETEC

Question: With CCCCOc1ccc(S(=O)(=O)C2(C(=O)NO)CCN(Cc3ccc(F)cc3)CC2)cc1 as the compound, how does the inhibition [1] read?
Answer: The inhibition was 39%.

Question: What about the inhibition in vivo at 25 mg/kg [2] of the same compound?
Answer: Its inhibition in vivo at 25 mg/kg is 48%.

Question: What about the IC50 (Collagenase 3) of the same compound?
Answer: Its IC50 is 0.005 µM.

Question: For COc1ccc(S(=O)(=O)C2(C(=O)NO)CCN(Cc3ccc(-c4cccs4)cc3)CC2)cc1, which IC50 [3] is on record?
Answer: Its IC50 is 0.011 µM.

Question: And the inhibition in vivo at 25 mg/kg [4]?
Answer: Its inhibition in vivo at 25 mg/kg is 12%.

Question: What about the IC50 (Collagenase 3) of the same compound?
Answer: The IC50 was 0.003 µM.

Question: And the IC50 (Interstitial collagenase)?
Answer: Its IC50 is 0.531 µM.

Question: What about the IC50 [5] of the same compound?
Answer: The IC50 was 0.273 µM.
